From ChEMBL document CHEMBL1649111, “Restoration of susceptibility of intracellular methicillin-resistant Staphylococcus aureus to beta-lactams: comparison of strains, cells, and antibiotics” (Antimicrob Agents Chemother, 2008)
≈ marks a conversion by molar mass, not a printed value.

Key:
[1] = tested on: Staphylococcus aureus; assay: Antimicrobial activity against intracellular hospital acquired methicillin-resistant Staphylococcus aureus ATCC 33591 activated infected in human THP-1 cells assessed as decrease in bacterial growth after 24 hrs at pH 7.4; type: functional, organism-based; conditions: ATCC 33591, THP-1, 24 h
How it was run: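 THP-1 cells activated by 24-h culture with phorbol myristate acetate 2 mg/liter, then infected like unactivated THP-1. Cloxacillin dose range in mg/liter for 24 h. CFU per mg cell protein relative to the original inoculum, n = 3. Emin and Emax extrapolated from a Hill fit (slope 1), with EC50 as total drug; static concentration by graphical interpolation.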

[2] = tested on: Staphylococcus aureus; assay: Antimicrobial activity against intracellular hospital acquired methicillin-resistant Staphylococcus aureus ATCC 33591 infected in human keratinocytes assessed as increase in bacterial count from original inoculum at low compound concentration after 24 hrs at pH 7.4; type: functional
How it was run: (§1)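 Primary human skin keratinocytes or Calu-3 bronchial epithelial cells, given an inoculum of 5 × 10⁷ to 1 × 10⁸ bacteria/ml and 2 h for internalization. Post-phagocytosis load 1.5 × 10⁶ to 3.0 × 10⁶ CFU per mg cell protein. Cloxacillin dose range in mg/liter for 24 h, n = 3. Hill-derived Emin, Emax and EC50; static concentration interpolated.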

[3] = tested on: Staphylococcus aureus; assay: Antimicrobial activity against intracellular hospital acquired methicillin-resistant Staphylococcus aureus ATCC 33591 infected in human keratinocytes assessed as decrease in bacterial growth after 24 hrs at pH 7.4; type: functional, organism-based; conditions: ATCC 33591, 24 h; how it was run: as §1
[4] = tested on: Staphylococcus aureus; assay: Antimicrobial activity against intracellular hospital acquired methicillin-resistant Staphylococcus aureus ATCC 33591 infected in human Calu3 cells assessed as decrease in bacterial growth after 24 hrs at pH 7.4; type: functional, organism-based; conditions: ATCC 33591, Calu-3, 24 h; how it was run: as §1
[5] = tested on: Staphylococcus aureus; assay: Antimicrobial activity against hospital acquired methicillin-resistant Staphylococcus aureus ATCC 33591 infected in human THP-1 cells assessed as increase in bacterial count from original inoculum at low compound concentration after 24 hrs at pH 7.4; type: functional
[6] = tested on: Staphylococcus aureus; assay: Antimicrobial activity against hospital acquired methicillin-resistant Staphylococcus aureus ATCC 33591 by broth microdilution method at pH 7.4; type: functional
How it was run: (§2)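 Minimal inhibitory concentration by broth microdilution at pH 7.4, read in mg/liter. The MRSA genotype was confirmed by mecA PCR, and the SCCmec subgroup was assigned by multiplex PCR.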

[7] = tested on: Staphylococcus aureus; assay: Antimicrobial activity against constitutive beta-lactamase negative methicillin-resistant Staphylococcus aureus COL NRS100 by broth microdilution method at pH 7.4; type: functional
[8] = tested on: Staphylococcus aureus; assay: Antimicrobial activity against hospital acquired methicillin-resistant Staphylococcus aureus N4120210 obtained from urinary tract infection patient by broth microdilution method at pH 7.4; type: functional; conditions: N4120210, Urine; how it was run: as §2
[9] = tested on: Staphylococcus aureus; assay: Antimicrobial activity against hospital acquired methicillin-resistant and vancomycin-intermediate Staphylococcus aureus NRS18 obtained from patient with wound, skin and soft tissue infection by broth microdilution method at pH 7.4; type: functional; how it was run: as §2
[10] = tested on: Staphylococcus aureus; assay: Antimicrobial activity against hospital acquired methicillin-resistant and vancomycin-intermediate Staphylococcus aureus VRS2 obtained from patient with wound, skin and soft tissue infection by broth microdilution method at pH 7.4; type: functional; how it was run: as §2
[11] = tested on: Staphylococcus aureus; assay: Antimicrobial activity against Panton-valentine leukocidin positive community acquired methicillin-resistant Staphylococcus aureus N4042228 by broth microdilution method at pH 5.5; type: functional
[12] = tested on: Staphylococcus aureus; assay: Antimicrobial activity against hospital acquired methicillin-resistant Staphylococcus aureus ATCC 33591 infected in human THP-1 cells assessed as increase in bacterial count from original inoculum at low compound concentration after 24 hrs at pH 5.5; type: functional
How it was run: (§3)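 Bacteria phagocytosed by unactivated human THP-1 macrophages, then incubated 24 h with extracellular antibiotic at about 0.01× to 100× the pH 5.5 broth MIC. CFU per mg cell protein counted against the original inoculum, n = 3. A Hill-equation fit (slope factor 1) gave Emin and Emax, extrapolated to infinitely low and high concentration, and EC50. Static concentration was graphically interpolated.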

[13] = tested on: Staphylococcus aureus; assay: Antimicrobial activity against constitutive beta-lactamase negative methicillin-resistant Staphylococcus aureus COL NRS100 infected in human THP-1 cells assessed as increase in bacterial count from original inoculum at low compound concentration after 24 hrs at pH 5.5; type: functional; how it was run: as §3
[14] = tested on: Staphylococcus aureus; assay: (§4) Antimicrobial activity against hospital acquired methicillin-resistant Staphylococcus aureus N4120210 obtained from urinary tract infection of patient infected in human THP-1 cells assessed as increase in bacterial count from original inoculum at low compound concentration after 24 hrs at pH 5.5; type: functional, Urine; how it was run: as §3
[15] = tested on: Staphylococcus aureus; assay: as §4, with “methicillin-resistant and vancomycin-intermediate” for “methicillin-resistant”, “NRS126” for “N4120210”, “bloodstream” for “urinary tract”; type: functional; how it was run: as §3
[16] = tested on: Staphylococcus aureus; assay: Antimicrobial activity against beta-lactamase negative methicillin-susceptible Staphylococcus aureus ATCC 25923 infected in human THP-1 cells assessed as decrease in bacterial count from original inoculum at high compound concentration after 24 hrs at pH 5.5; type: functional
How it was run: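 MSSA ATCC 25923 phagocytized by unactivated THP-1 macrophages; extracellular antibiotic from about 0.01× to 100× the broth MIC at pH 5.5, with gentamicin 0.5 mg/liter to block extracellular growth. CFU per mg cell protein counted at 24 h vs. original inoculum (n = 3). A Hill equation (slope factor 1) gives Emin/Emax, extrapolated to infinitely low/high concentration. Static concentration is read by graphical interpolation.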

[17] = tested on: Staphylococcus aureus; assay: Antimicrobial activity against animal acquired methicillin-resistant Staphylococcus aureus N7112046 infected in human THP-1 cells assessed as decrease in bacterial count from original inoculum at high compound concentration after 24 hrs at pH 5.5; type: functional; how it was run: as §3
[18] = tested on: Staphylococcus aureus; assay: Antimicrobial activity against Panton-valentine leukocidin positive community acquired methicillin-resistant Staphylococcus aureus N4090440 obtained from wound infection of patient infected in human THP-1 cells assessed as decrease in bacterial growth after 24 hrs at pH 5.5; type: functional, organism-based; conditions: N4090440, THP-1, 24 h; how it was run: as §3
[19] = tested on: Staphylococcus aureus; assay: Antimicrobial activity against hospital acquired methicillin-resistant and vancomycin-intermediate Staphylococcus aureus NRS18 obtained from wound, skin and soft tissue infection of patient infected in human THP-1 cells assessed as decrease in bacterial growth after 24 hrs at pH 5.5; type: functional, organism-based; conditions: NRS18, THP-1, 24 h; how it was run: as §3
[20] = tested on: Staphylococcus aureus; assay: Bacteriostatic activity against hospital acquired methicillin-resistant Staphylococcus aureus N4120032 infected in human THP-1 cells assessed as decrease in bacterial growth after 24 hrs at pH 5.5; type: functional
How it was run: (§5)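 Human THP-1 macrophages infected with each S. aureus strain. Cloxacillin added extracellularly at about 0.01× to 100× the broth MIC measured at pH 5.5, with gentamicin 0.5 mg/liter to stop extracellular growth. Incubated 24 h. CFU counted per mg cell protein as change from the post-phagocytosis inoculum, n = 3. Emin, Emax and EC50 from a Hill fit; static concentration by graphical interpolation.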

[21] = tested on: Staphylococcus aureus; assay: Bacteriostatic activity against hospital acquired methicillin-resistant Staphylococcus aureus HMC546 infected in human THP-1 cells assessed as decrease in bacterial growth after 24 hrs at pH 5.5; type: functional; how it was run: as §5
[22] = tested on: Staphylococcus aureus; assay: Bacteriostatic activity against hospital acquired methicillin-resistant and vancomycin-intermediate Staphylococcus aureus NRS126 infected in human THP-1 cells assessed as decrease in bacterial growth after 24 hrs at pH 5.5; type: functional; how it was run: as §5

## Cc1onc(-c2ccccc2Cl)c1C(=O)N[C@@H]1C(=O)N2[C@@H]1SC(C)(C)[C@@H]2C(=O)O [CLOXACILLIN]
[1]
  EC50: 0.32 µg/mL (≈ 0.734 µM)
[2]
  log10cfu: 2.06
[3]
  EC50: 0.39 µg/mL (≈ 0.895 µM)
[4]
  EC50: 0.39 µg/mL (≈ 0.895 µM)
[5]
  log10cfu: 2.27
[6]
  MIC: 16 µg/mL (≈ 36.7 µM)
[7]
  MIC: > 512 µg/mL
[8]
  MIC: 2 µg/mL (≈ 4.59 µM)
[9]
  MIC: 8 µg/mL (≈ 18.4 µM)
[10]
  MIC: 32 µg/mL (≈ 73.4 µM)
[11]
  MIC: 0.03 µg/mL (≈ 0.0688 µM)
[12]
  log10cfu: 2.27
[13]
  log10cfu: 2.42
[14]
  log10cfu: 2.6
[15]
  log10cfu: 2.76
[16]
  log10cfu: 0.77
[17]
  log10cfu: 0.72
[18]
  EC50: 3.14 ×MIC
[19]
  EC50: 3.96 ×MIC
[20]
  Activity: 33.1 ×MIC
[21]
  Activity: 11.7 ×MIC
[22]
  Activity: 20.9 ×MIC
